As a reminder, the pIC50 is the negative decadic logarithm of the IC50, by convention in mol/L.

pIC50: −log10 of the molar value.

Series [1] addresses Acyl-CoA (8-3)-desaturase (Rattus norvegicus, UniProt Q920R3). Kind of series: Displacement of [3H]T-3364366 from D5D in rat liver microsomal membrane preincubated for 15 mins followed by radioligand addition measured after 150 mins by TopCount microscintillation counting assay. It counts as cell membranes. The procedure, abridged: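 Rat liver microsome fraction (30 μg/well) preincubated 15 min with test compound at room temperature in 10 mM Tris-HCl pH 7.5, 100 mM KCl, 10 mM NaF buffer, 200 μL/well; bound ligand trapped on GF/C filters, washed 5× with ice-cold buffer, counted by scintillation. Nonspecific binding with 10 μM unlabeled T-3364366; IC50 from three-parameter logistic fit.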
Background: In a radioligand displacement assay an active substance lowers the binding of a labelled ligand.

Series [2] concerns the target Acyl-CoA (8-3)-desaturase (Homo sapiens, UniProt O60427). Kind of series: Inhibition of D5D in human HepG2 cells assessed as [14C]AA formation from [14C]DGLA preincubated for 30 mins followed by [14C]eicosatrienoic acid addition measured after 3 hrs by TLC analysis. It counts as cell-based. The procedure, abridged:
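HepG2 plated at 1 × 10^5 cells/well, cultured overnight in DMEM/10% FBS, PBS-washed, then preincubated 30 min at 37 °C with compound in DMEM with penicillin/streptomycin and 0.3% BSA. 0.1 μCi [14C]eicosatrienoic acid added and cells incubated 3 h at 37 °C; lipids saponified overnight at 55 °C with NaOH, acidified, extracted with chloroform/MeOH, separated by TLC.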

Series [3] can be described thus: Drug metabolism in human hepatocytes assessed as 5-(4-fluorophenyl)-4-hydroxy-3-(3-methoxyphenyl)oxazolidin-2-one formation by LC-MS/MS analysis. It counts as ADME, cell-based, Hepatocyte. The procedure, abridged:
(§1)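 Human or mouse hepatocytes incubated with compound; metabolites identified by LC/MS/MS and formation ratio (%) calculated as metabolite UV peak area after incubation over parent peak area before incubation × 100, assuming equal extinction coefficients.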

The nature of series [4]: Drug metabolism in human hepatocytes assessed as 3-(5-(4-fluorophenyl)-4-hydroxy-2-oxooxazolidin-3-yl)phenyl hydrogen sulfate formation by LC-MS/MS analysis. It is filed as ADME, cell-based, Hepatocyte. The procedure, abridged: as §1
The nature of series [5]: Drug metabolism in mouse hepatocytes assessed as 5-(4-fluorophenyl)-3-(3-hydroxyphenyl)oxazolidin-2-one formation by LC-MS/MS analysis. It is filed as ADME, cell-based, Hepatocyte. The procedure, abridged:
as §1

Series [6] can be described thus: Drug metabolism in mouse hepatocytes assessed as 5-(4-fluorophenyl)-4-hydroxy-3-(3-methoxyphenyl)oxazolidin-2-one formation by LC-MS/MS analysis. It counts as ADME, cell-based, Hepatocyte. The procedure, abridged:
as §1

Series [7] in a line: Drug metabolism in mouse hepatocytes assessed as 3-(5-(4-fluorophenyl)-4-hydroxy-2-oxooxazolidin-3-yl)phenyl hydrogen sulfate formation by LC-MS/MS analysis. It counts as ADME, cell-based, Hepatocyte. In outline:
as §1

In series [8] the test system is Liver. Kind of series: Drug metabolism in mouse liver assessed as 5-(4-fluorophenyl)-3-(3-hydroxyphenyl)oxazolidin-2-one formation at 488 mg/kg/day, po by LC-MS/MS analysis. It counts as ADME, organism-based. Conditions: in vivo. The procedure, abridged:
(§2)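 Mice given compound orally as dietary admixture at 488 mg kg−1 day−1; liver concentrations of parent and metabolites determined by LC/MS/MS, metabolites quantified assuming extinction coefficient equal to parent.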

In series [9] the test system is Liver. In words: Drug metabolism in mouse liver assessed as 3-(5-(4-fluorophenyl)-2-oxooxazolidin-3-yl)phenyl hydrogen sulfate formation at 488 mg/kg/day, po by LC-MS/MS analysis. The conditions noted are these: in vivo. It counts as ADME, organism-based. In outline:
as §2

Series [10] deals with Liver. Kind of series: Drug metabolism in mouse liver assessed as (2S,3S,4S,5R,6S)-6-(5-(4-fluorophenyl)-3-(3-methoxyphenyl)-2-oxooxazolidin-4-yloxy)-3,4,5-trihydroxytetrahydro-2H-pyran-2-carboxylic acid formation at 488 mg/kg/day, po by LC-MS/MS analysis. It counts as ADME, organism-based. The conditions noted are these: in vivo. In outline:
as §2

Series [11] has as its system Liver. Kind of series: Drug metabolism in mouse liver assessed as (2S,3S,4S,5R,6S)-6-(3-(5-(4-fluorophenyl)-2-oxooxazolidin-3-yl)phenoxy)-3,4,5-trihydroxytetrahydro-2H-pyran-2-carboxylic acid formation at 488 mg/kg/day, po by LC-MS/MS analysis. It counts as ADME, organism-based. Conditions: in vivo. In outline: as §2
In series [12] the test system is Liver. In words: Drug metabolism in mouse liver assessed as 5-(4-fluorophenyl)-4-hydroxy-3-(3-methoxyphenyl)oxazolidin-2-one formation at 488 mg/kg/day, po by LC-MS/MS analysis. It is filed as ADME, organism-based. Conditions: in vivo. In outline:
as §2

The subject of series [13] is Liver. In words: Drug metabolism in mouse liver assessed as 3-(5-(4-fluorophenyl)-4-hydroxy-2-oxooxazolidin-3-yl)phenyl hydrogen sulfate formation at 488 mg/kg/day, po by LC-MS/MS analysis. It counts as ADME, organism-based. Conditions: in vivo. In outline:
as §2

Series [14] is described as follows: Drug stability in human hepatocytes by LC-MS/MS analysis. It counts as ADME, cell-based, Hepatocyte.
A short description of series [15]: Drug stability in mouse hepatocytes by LC-MS/MS analysis. It is filed as ADME, cell-based, Hepatocyte.

Sequence of Acyl-CoA (8-3)-desaturase (Rattus norvegicus, UniProt Q920R3) (Q920R3 whole entry): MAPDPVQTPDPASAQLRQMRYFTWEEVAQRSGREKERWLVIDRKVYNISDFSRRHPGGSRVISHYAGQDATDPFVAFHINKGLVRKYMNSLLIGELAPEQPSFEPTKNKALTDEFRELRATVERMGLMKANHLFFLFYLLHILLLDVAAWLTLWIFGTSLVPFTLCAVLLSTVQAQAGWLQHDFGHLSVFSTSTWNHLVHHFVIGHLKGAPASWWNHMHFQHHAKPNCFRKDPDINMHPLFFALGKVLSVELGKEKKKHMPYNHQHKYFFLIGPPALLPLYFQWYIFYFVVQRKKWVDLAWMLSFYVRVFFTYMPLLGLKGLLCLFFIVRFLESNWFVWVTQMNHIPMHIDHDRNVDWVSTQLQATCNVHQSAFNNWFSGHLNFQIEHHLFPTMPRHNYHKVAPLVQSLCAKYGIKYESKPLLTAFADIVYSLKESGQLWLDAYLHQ
Sequence of Acyl-CoA (8-3)-desaturase (Homo sapiens, UniProt O60427) (O60427 whole entry): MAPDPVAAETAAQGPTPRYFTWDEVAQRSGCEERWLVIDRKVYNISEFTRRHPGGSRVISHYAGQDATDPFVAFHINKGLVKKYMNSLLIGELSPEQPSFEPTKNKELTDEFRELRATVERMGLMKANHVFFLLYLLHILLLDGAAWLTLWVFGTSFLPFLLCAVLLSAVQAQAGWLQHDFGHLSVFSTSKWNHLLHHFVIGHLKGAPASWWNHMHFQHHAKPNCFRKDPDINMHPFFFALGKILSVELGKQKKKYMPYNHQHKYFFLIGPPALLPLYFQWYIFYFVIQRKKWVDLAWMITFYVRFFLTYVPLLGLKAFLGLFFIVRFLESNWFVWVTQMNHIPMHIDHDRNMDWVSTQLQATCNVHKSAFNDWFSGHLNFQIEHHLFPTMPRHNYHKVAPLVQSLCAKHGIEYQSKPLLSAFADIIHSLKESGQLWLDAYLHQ

On to `COc1cccc(N2CC(c3ccc(F)cc3)OC2=O)c1` (racemic), for which the pIC50 was 8.07 in [1] and 8.39 in [2]. The Drug metabolism entry was “Metabolite_Notdetected” in series [3]; “Metabolite_Notdetected” in [4]; “Metabolite_Notdetected” in series [5]; “Metabolite_Notdetected” in series [6]; “Metabolite_Notdetected” in series [7]; 0.51 to 1.21 µg/g with Liver [8]. In addition, the Drug metabolism was 4.41 to 12.9 µg/g in the series with Liver [9]; “Metabolite_Notdetected” in the series with Liver [10]; 0.83 to 2.5 µg/g with Liver [11]; 0.25 to 0.65 µg/g in the series with Liver [12]; 0.48 to 1.78 µg/g in the series with Liver [13]. In addition, the Stability in series [14] came out at 22.5%; in [15], 2.3%.

Source of the values: ChEMBL document CHEMBL4024749, “Discovery of 3,5-Diphenyl-4-methyl-1,3-oxazolidin-2-ones as Novel, Potent, and Orally Available Δ-5 Desaturase (D5D) Inhibitors” (J Med Chem, 2017).
